Reference: PMC9543358 (British Journal of Clinical Pharmacology, 2022)

Columns and labels:
[1] = cited from earlier work
[2] = Population pharmacokinetic model of cabotegravir plasma concentrations; format: in vivo, human; conditions: for IIV of CL/F / IIV of F1 / IIV of KALA / IIV of KAoral / IIV of V2/F: interindividual variability; for Smoke on CL/F (fractional change of CL/F in current smokers): current smoker
In short: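 Human plasma concentrations (23 926 from 1647 adults, HIV‑1‑infected and uninfected, 16 phase 1–3 studies; oral 10–60 mg, IM 200–800 mg) of the test compound were fitted in NONMEM (FOCE with interaction). The model was two‑compartment with first‑order oral and IM absorption and elimination, with a weight power function (shared exponents) on clearances and volumes. BQL data were handled by likelihood, with IOV on KALA/F1.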

[3] = cited from earlier work; remark: listed apart in the source
albumin in human plasma = conditions: cited from earlier work
HIV = conditions: cited from earlier work
[4] = cited from earlier work; remark: listed apart in the source
[5] = base model, typical subject of 76.6 kg

SMILES: C[C@@H]1CCO[C@H]2Cn3cc(C(=O)NCc4ccc(F)cc4F)c(=O)c(O)c3C(=O)N12 [DTG, dolutegravir]
- CL/F higher in current smokers [1]: 16%
- estimated absolute oral bioavailability higher in females than in males [1]: 21%

SMILES: C[C@H]1CO[C@@H]2Cn3cc(C(=O)NCc4ccc(F)cc4F)c(=O)c(O)c3C(=O)N12 [CAB, Cabotegravir]
- IIV of CL/F ([2]; base model): 24.9%
- IIV of F1 ([2]; base model): 17.2%
- IIV of KALA ([2]; base model): 71.4%
- IIV of KAoral ([2]; base model): 61.4%
- IIV of V2/F ([2]; base model): 22.6%
- BWT on V2/F and V3/F (exponent) ([2]; base model, power function of baseline body weight): 0.675
- CL/F, apparent central clearance [2, 5]: 0.16 L/h
- KALA, absorption rate constant for LA IM injection [2, 5]: 0.000642 h⁻¹
- KAoral, absorption rate constant for oral tablet [2, 5]: 1.12 h⁻¹
- race and age as covariates of PK ([2]; covariate evaluation, final model): not significant covariates
- BWT on V2/F and V3/F (exponent) ([2]; final model): 0.702
- KALA lower in females than males ([2]; final model): 50.9%
- KALA lower in subjects with BMI of 32.5 kg/m^2 (90th percentile) than BMI of 20.9 kg/m^2 (10th percentile) ([2]; final model): 28.6%
- KAoral, absorption rate constant for oral tablet ([2]; final model): 1.41 h⁻¹
- BMI exponent on KALA ([2]; final model, BMI/25.4): −0.766
- CL/F, apparent central clearance ([2]; final model, BWT 76.6 kg, not current smoker): 0.151 L/h
- Smoke on CL/F (fractional change of CL/F in current smokers) ([2]; final model): 17.4%
- Smoke on CL/F (fractional change of CL/F in current smokers) ([2]; final model, listed as cabotegravir): 17.4%
- Female on KALA (fractional change) ([2]; final model, female vs male): −50.9%
- IIV of CL/F ([2]; final model): 23.3%
- IIV of F1 ([2]; final model): 17.4%
- IIV of KALA ([2]; final model): 57.9%
- IIV of KAoral ([2]; final model): 89.4%
- IIV of V2/F ([2]; final model): 20.3%
- KALA, absorption rate constant for LA IM injection ([2]; final model, male, unsplit injection, BMI 25.4, needle length 1.5 inch): 0.000733 h⁻¹
- NDL exponent on KALA ([2]; final model, needle length/1.5 inch): 0.478
- Vd/F ([2]; human, plasma, other: oral tablet and LA IM injection, modelled together, V2/F, apparent central compartment volume of distribution, base model, typical subject of 76.6 kg): 5.5 L
- dose proportionality of exposure ([2]; oral 10 to 60 mg, LA 200 to 800 mg): dose proportional
- apparent clearance ([3]; following oral dosing): 0.21 L/h
- apparent volume of distribution ([3]; following oral dosing): 12.3 L
- route of elimination ([3]; hepatic metabolism): hepatic metabolism via UGT1A1 with a minor component by UGT1A9
- binding in human plasma (primarily to albumin) (albumin in human plasma): > 99%
- PA‐IC90, in vitro protein‐adjusted concentration resulting in 90% of the maximum inhibition of viral growth (HIV): 0.166 µg/mL
- permeability classification [4]: high permeability
- solubility classification [4]: low solubility
